Assay results reported in ChEMBL document CHEMBL4665720, “Bioisosteric substitution of adamantane with bicyclic lipophilic groups improves water solubility of human soluble epoxide hydrolase inhibitors” (Bioorg Med Chem Lett, 2020).
≈ marks a conversion by molar mass, not a printed value.

Legend:
[1] = Solubility of the compound in 0.1 M sodium phosphate buffer at pH 7.4; type: physicochemical
Summary of the method: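 Measured in 0.1 M sodium phosphate buffer, pH 7.4, with 1% DMSO present.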

[2] = target: T1, Bifunctional epoxide hydrolase 2 (Homo sapiens, UniProt P34913); assay: Inhibition of human soluble epoxide hydrolase by kinetic fluorescent assay
T1 sequence (P34913 whole entry): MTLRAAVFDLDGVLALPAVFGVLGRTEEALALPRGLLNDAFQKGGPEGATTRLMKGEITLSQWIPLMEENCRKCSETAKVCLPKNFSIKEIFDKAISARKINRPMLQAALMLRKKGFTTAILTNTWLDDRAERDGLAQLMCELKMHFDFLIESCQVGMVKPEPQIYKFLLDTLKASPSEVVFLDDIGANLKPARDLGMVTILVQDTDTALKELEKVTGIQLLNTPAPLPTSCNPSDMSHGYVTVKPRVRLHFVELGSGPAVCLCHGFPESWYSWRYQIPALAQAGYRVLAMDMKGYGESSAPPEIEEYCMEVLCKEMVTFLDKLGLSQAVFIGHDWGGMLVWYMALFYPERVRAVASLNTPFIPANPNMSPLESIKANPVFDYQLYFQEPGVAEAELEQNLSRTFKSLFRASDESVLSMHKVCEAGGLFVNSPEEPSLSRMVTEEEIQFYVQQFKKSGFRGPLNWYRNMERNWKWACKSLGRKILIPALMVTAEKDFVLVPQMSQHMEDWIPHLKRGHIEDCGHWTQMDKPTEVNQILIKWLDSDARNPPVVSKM
Summary of the method: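 Human sEH enzyme, kinetic fluorescence read-out; each value is the mean of three separate experiments.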

solubility ([1]; sodium phosphate buffer, read-out: solubility) | SMILES | solubility ([1]; buffer) | IC50 [2]
 | CC1(C)C2CCC1(C)C(NC(=O)Nc1ccccc1F)C2 (stereo not given) | 225 µM (≈ 65.3 µg/mL) | 14.4 nM
 | CC1(C)C2CCC1(C)C(NC(=O)NCCCCCCCCNC(=O)NC1CC3CCC1(C)C3(C)C)C2 (stereo not given) | 10 µM (≈ 5.03 µg/mL) | 0.4 nM
 | CCOC(=O)CNC(=O)NC1CC2CCC1C2 (stereo not given) | > 2000 µM | 1580 nM
 | O=C(NCc1ccco1)NCC12CC3CC(CC(C3)C1)C2 | 300 µM (≈ 86.5 µg/mL) | 44.8 nM
 | O=C(Nc1ccccc1F)NC1CC2CCC1C2 (stereo not given) | 325 µM (≈ 80.7 µg/mL) | 6.8 nM
 | CC1(C)C2CCC1(C)C(NC(=O)Nc1ccc(OC(F)(F)F)cc1)C2 (stereo not given) |  | 2.5 nM
 | CCCCCCCCNC(=O)NC1CC2CCC1(C)C2(C)C (stereo not given) | 125 µM (≈ 38.6 µg/mL) | 6.5 nM
 | CC12CCC(NC(=O)N[C@H]3CC[C@H](Oc4ccc(C(=O)O)cc4)CC3)(OC1=O)C2(C)C (stereo not given in full) | 300 µM (≈ 129 µg/mL) | 35.3 nM
 | CCOC(=O)CNC(=O)NC1CC2CCC1(C)C2(C)C (stereo not given) | > 2000 µM | 2170 nM
 | O=C(NCCCCNC(=O)NCc1ccco1)NCc1ccco1 | 225 µM (≈ 75.2 µg/mL) | 1800 nM
5 µM (≈ 2.19 µg/mL) | O=C(Nc1ccc(OC(F)(F)F)cc1)N[C@H]1CC[C@H](Oc2ccc(C(=O)O)cc2)CC1 |  | 
 | O=C(NCCCCNC(=O)NC1CC2C=CC1C2)NC1CC2C=CC1C2 (stereo not given) |  | 21 nM
 | O=C(NCCCCCCNC(=O)NCc1ccco1)NCc1ccco1 | 100 µM (≈ 36.2 µg/mL) | 86.3 nM
 | CC1(C)[C@@H]2CC[C@@]1(C)C(NC(=O)Nc1ccccc1F)C2 (mixture of isomers) | 225 µM | 50.6 nM
 | O=C(NC1CC2C=CC1C2)N[C@H]1CC[C@H](Oc2ccc(C(=O)O)cc2)CC1 (stereo not given in full) | 350 µM (≈ 130 µg/mL) | 1.5 nM
 | O=C(NCCCCCCCCNC(=O)NC1CC2CCC1C2)NC1CC2CCC1C2 (stereo not given) |  | 0.4 nM
 | O=C(NCc1ccco1)Nc1ccccc1F | 425 µM (≈ 99.5 µg/mL) | 635 nM
 | O=C(NC1CC2C=CC1C2)NC1C2CC3CC(C2)CC1C3 (stereo not given) |  | 0.9 nM
 | O=C(NCCCCCCCCNC(=O)NCc1ccco1)NCc1ccco1 | 50 µM (≈ 19.5 µg/mL) | 
 | CC1(C)C2CCC1(C)C(NC(=O)NCCCCNC(=O)NC1CC3CCC1(C)C3(C)C)C2 (stereo not given) | 10 µM (≈ 4.47 µg/mL) | 2.3 nM
 | O=C(Nc1ccc(OC(F)(F)F)cc1)NC1CC2CCC1C2 (stereo not given) |  | 0.4 nM
 | O=C(NCCCCNC(=O)NC1CC2CCC1C2)NC1CC2CCC1C2 (stereo not given) | 75 µM (≈ 27.2 µg/mL) | 11.8 nM
 | O=C(NCCCCCCCCCCNC(=O)NC1CC2C=CC1C2)NC1CC2C=CC1C2 (stereo not given) |  | 0.4 nM
 | O=C(NCC12CC3CC(CC(C3)C1)C2)NC1CC2C=CC1C2 (stereo not given) |  | 0.7 nM
 | CC1(C)[C@H]2CC[C@]1(C)C(NC(=O)Nc1ccccc1F)C2 (mixture of isomers) |  | 3.7 nM
